Data as given in ChEMBL document CHEMBL1926556, “Synthesis and biological activities of 2-[(heteroaryl)methyl]imidazolines” (Bioorg Med Chem, 2012).
The source made the active and inactive calls. The rule behind the calls is not given here.

Experiments:
[1] = target: T1, Adrenergic receptor alpha-2 (Rattus norvegicus, UniProt P22086+P19328+P22909); experiment: Displacement of […] from adrenoceptor alpha2 in Sprague-Dawley rat brain membranes after 45 mins by scintillation counting; type: cell membranes, Membrane
T1 sequence (P22086 whole entry): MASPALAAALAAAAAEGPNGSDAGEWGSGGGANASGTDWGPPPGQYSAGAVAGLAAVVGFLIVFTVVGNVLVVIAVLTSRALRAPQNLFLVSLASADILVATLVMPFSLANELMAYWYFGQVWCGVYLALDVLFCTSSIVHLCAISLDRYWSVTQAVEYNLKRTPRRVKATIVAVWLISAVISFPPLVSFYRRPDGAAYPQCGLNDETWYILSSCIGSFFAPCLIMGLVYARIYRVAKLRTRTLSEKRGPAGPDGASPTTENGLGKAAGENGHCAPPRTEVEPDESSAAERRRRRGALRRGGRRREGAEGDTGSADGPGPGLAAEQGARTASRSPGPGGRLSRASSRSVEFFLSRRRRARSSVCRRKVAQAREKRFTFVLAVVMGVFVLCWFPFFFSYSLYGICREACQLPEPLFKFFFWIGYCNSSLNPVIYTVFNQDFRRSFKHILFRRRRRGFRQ
T1 sequence (P19328 whole entry): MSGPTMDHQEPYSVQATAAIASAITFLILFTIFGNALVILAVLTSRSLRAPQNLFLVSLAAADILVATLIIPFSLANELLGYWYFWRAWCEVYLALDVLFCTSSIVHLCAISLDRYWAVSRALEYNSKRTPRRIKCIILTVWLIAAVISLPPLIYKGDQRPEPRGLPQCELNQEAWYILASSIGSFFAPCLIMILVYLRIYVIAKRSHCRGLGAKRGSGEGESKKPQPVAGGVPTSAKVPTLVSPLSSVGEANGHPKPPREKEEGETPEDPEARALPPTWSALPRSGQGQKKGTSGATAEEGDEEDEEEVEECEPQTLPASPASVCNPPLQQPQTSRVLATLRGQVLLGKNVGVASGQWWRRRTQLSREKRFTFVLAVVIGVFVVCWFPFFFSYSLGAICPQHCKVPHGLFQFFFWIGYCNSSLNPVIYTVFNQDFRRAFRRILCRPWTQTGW
T1 sequence (P22909 whole entry): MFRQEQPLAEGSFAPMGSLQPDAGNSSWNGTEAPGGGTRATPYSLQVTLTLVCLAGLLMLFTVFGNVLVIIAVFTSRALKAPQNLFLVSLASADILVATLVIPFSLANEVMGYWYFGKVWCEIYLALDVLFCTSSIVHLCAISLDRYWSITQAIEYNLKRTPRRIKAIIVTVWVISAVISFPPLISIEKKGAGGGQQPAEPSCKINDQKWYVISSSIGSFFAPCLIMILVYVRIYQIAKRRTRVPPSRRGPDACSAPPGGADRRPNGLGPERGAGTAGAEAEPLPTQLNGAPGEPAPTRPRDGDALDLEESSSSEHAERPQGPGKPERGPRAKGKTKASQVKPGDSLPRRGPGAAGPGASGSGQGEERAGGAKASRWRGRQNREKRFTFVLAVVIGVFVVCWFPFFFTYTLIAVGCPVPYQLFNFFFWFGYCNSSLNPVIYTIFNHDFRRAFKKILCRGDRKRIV
In short: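 Crude P2 membranes from male Sprague–Dawley rat brain (250–280 g), 0.2–0.3 mg protein. Radioligand 1 nM: [3H]2BFI for I2, [3H]prazosin for α1, [3H]RX821002 for α2. Non-specific binding defined by 10 µM BU224 (I2), 10 µM phenylephrine (α1) or 10 µM rauwolscine (α2). 11 concentrations from 0.01 nM to 100 µM, triplicate, 45 min at RT. Filtration and scintillation counting; Ki by Cheng–Prusoff.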

Rattus norvegicus [2] = experiment: Antihypertensive activity in Wistar rat assessed as inhibition of methoxamine-induced change in blood pressure at 0.1 mg/kg, iv administered 10 mins after 20 ug/kg/min methoxamine challenge; type: functional, organism-based; parameters: dose 0.1 mg/kg
In short: (§1)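 Male Wistar rats (200–290 g) anaesthetized with i.p. thiopental 70 mg/kg, maintained by thiopental infusion, 36–37 °C. Carotid catheter for BP/HR, jugular line for infusion. Methoxamine i.v. infusion 10 or 20 µg/kg/min began 10 min before 0.1 mg/kg i.v. bolus. Readout is ΔMAP or ΔHR from time 0. Five to seven rats per group; repeated-measures ANOVA.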

Rattus norvegicus [3] = experiment: Antihypertensive activity in Wistar rat assessed as inhibition of methoxamine-induced change in blood pressure at 0.1 mg/kg, iv administered 10 mins after 10 ug/kg/min methoxamine challenge; type: functional, organism-based; parameters: dose 0.1 mg/kg; in short: as §1
Rattus norvegicus [4] = experiment: Antihypertensive activity in Wistar rat assessed as inhibition of methoxamine-induced change in heart rate at 0.1 mg/kg, iv administered 10 mins after 10 ug/kg/min methoxamine challenge; type: functional, organism-based; parameters: dose 0.1 mg/kg; in short: as §1
Rattus norvegicus [5] = experiment: Antihypertensive activity in Wistar rat assessed as inhibition of methoxamine-induced change in heart rate at 0.1 mg/kg, iv co-administered with 10 ug/kg/min methoxamine challenge; type: functional, organism-based; parameters: dose 0.1 mg/kg; in short: as §1
Rattus norvegicus [6] = experiment: Anxiolytic activity in Sprague-Dawley rat assessed as loss of righting reflex at 10 ug/kg, ip measured after 30 mins; type: functional, organism-based
In short: (§2)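 Male Sprague–Dawley rats (250–270 g) were handled by the experimenter one day before testing. Compound was dissolved in sterile saline and given i.p. If no loss of righting reflex occurred after 5 min, the dose was repeated, up to 2000 µg/kg cumulative. Animals were watched for righting reflex, locomotion, motor coordination and behaviour. Righting reflex was scored at 30 min.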

Rattus norvegicus [7] = experiment: Anxiolytic activity in Sprague-Dawley rat assessed as loss of righting reflex at 100 ug/kg, ip measured after 30 mins; type: functional, organism-based; in short: as §2
Rattus norvegicus [8] = experiment: Anxiolytic activity in Sprague-Dawley rat assessed as loss of righting reflex at 500 ug/kg, ip measured after 30 mins; type: functional, organism-based; in short: as §2
Rattus norvegicus [9] = experiment: Anxiolytic activity in Sprague-Dawley rat assessed as loss of righting reflex at 1000 ug/kg, ip measured after 30 mins; type: functional, organism-based; in short: as §2
Rattus norvegicus [10] = experiment: Anxiolytic activity in Sprague-Dawley rat assessed as loss of righting reflex at 2000 ug/kg, ip measured after 30 mins; type: functional, organism-based; in short: as §2
Rattus norvegicus [11] = experiment: Toxicity in Sprague-Dawley rat assessed as loss of spontaneous locomotory activity at 10 to 2000 ug/kg, ip measured within 5 to 8 mins; type: organism-based; details: in vivo; in short: as §2
Rattus norvegicus [12] = experiment: Toxicity in Sprague-Dawley rat assessed as subdued state at 10 to 2000 ug/kg, ip measured after 30 mins; type: organism-based; details: in vivo, 0.5 h; in short: as §2
Rattus norvegicus [13] = experiment: Toxicity in Sprague-Dawley rat assessed as still state at 10 to 2000 ug/kg, ip measured after 30 mins; type: organism-based; details: in vivo, 0.5 h; in short: as §2
Rattus norvegicus [14] = experiment: Toxicity in Sprague-Dawley rat assessed as exploratory behavior at 10 to 2000 ug/kg, ip measured after 30 mins; type: organism-based; details: in vivo, 0.5 h
Rattus norvegicus [15] = experiment: Toxicity in Sprague-Dawley rat assessed as resistance to handling at 10 to 2000 ug/kg, ip measured after 30 mins; type: organism-based; details: in vivo, 0.5 h; in short: as §2
Rattus norvegicus [16] = experiment: Toxicity in Sprague-Dawley rat assessed as increase in body temperature at 10 to 2000 ug/kg, ip measured after 30 mins; type: organism-based; details: in vivo, 0.5 h
Rattus norvegicus [17] = experiment: Antihypertensive activity in Wistar rat assessed as inhibition of methoxamine-induced change in heart rate at 0.1 mg/kg, iv administered 10 mins after 20 ug/kg/min methoxamine challenge; type: functional, organism-based; parameters: dose 0.1 mg/kg; in short: as §1

Question: How did the Ki [1] turn out when Cl.Clc1cccc2cnn(CC3=NCCN3)c12 was run?
Answer: 0.0064 µM

Question: What about the Activity (Rattus norvegicus [2]) of the same compound?
Answer: inactive

Question: What about the Activity (Rattus norvegicus [3]) of the same compound?
Answer: inactive

Question: And the Activity (Rattus norvegicus [4])?
Answer: inactive

Question: And the Activity (Rattus norvegicus [5])?
Answer: Active

Question: What about the Activity (Rattus norvegicus [6]) of the same compound?
Answer: inactive

Question: What about the Activity (Rattus norvegicus [7]) of the same compound?
Answer: inactive

Question: And the Activity (Rattus norvegicus [8])?
Answer: inactive

Question: And the Activity (Rattus norvegicus [9])?
Answer: Active

Question: What about the Activity (Rattus norvegicus [10]) of the same compound?
Answer: Active

Question: And the Activity (Rattus norvegicus [11])?
Answer: Toxic

Question: What about the Activity (Rattus norvegicus [12]) of the same compound?
Answer: Non-toxic

Question: What about the Activity (Rattus norvegicus [13]) of the same compound?
Answer: Non-toxic

Question: And the Activity (Rattus norvegicus [14])?
Answer: Non-toxic

Question: And the Activity (Rattus norvegicus [15])?
Answer: Non-toxic

Question: And the Activity (Rattus norvegicus [16])?
Answer: Toxic

Question: And the Activity (Rattus norvegicus [17])?
Answer: inactive

Question: Which Ki [1] does the source give for Cc1cccc2cnn(CC3=NCCN3)c12.Cl here?
Answer: 0.607 µM

Question: For Cl.c1ccc2c(c1)cnn2CC1=NCCN1, which Ki [1] is on record?
Answer: 0.0185 µM
